Assay results reported in ChEMBL document CHEMBL4342523, “Discovery and Development of S6821 and S7958 as Potent TAS2R8 Antagonists” (J Med Chem, 2020).
≈ marks a conversion by molar mass, not a printed value.

Assays:
[1] = molecular target: T1, Taste receptor type 2 member 8 (Homo sapiens, UniProt Q9NYW2); test: Antagonist activity at recombinant human TAS2R8 stably expressed in cells co-expressing Galpha16gust44 assessed as inhibition of andrographolide-induced intracellular calcium level measured for 100 secs by fluo-4 dye based FLIPR assay; format: functional, cell-based
T1 sequence (Q9NYW2 whole entry): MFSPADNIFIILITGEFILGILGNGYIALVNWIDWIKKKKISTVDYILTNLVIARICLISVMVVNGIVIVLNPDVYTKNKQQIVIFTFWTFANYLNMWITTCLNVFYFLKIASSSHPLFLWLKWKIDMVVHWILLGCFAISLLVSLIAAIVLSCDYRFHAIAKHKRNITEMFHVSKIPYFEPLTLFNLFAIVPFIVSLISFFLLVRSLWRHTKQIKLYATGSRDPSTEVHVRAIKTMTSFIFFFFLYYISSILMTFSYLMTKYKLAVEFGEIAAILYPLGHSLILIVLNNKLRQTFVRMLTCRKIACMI
How it was run: (§1)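 Recombinant cells stably expressing G16t44 chimera and TAS2R8 (clones isolated by limiting dilution), plated 24 h before assay; loaded with fluo-4 in PBS 60 min, washed, rested 15 min in dark at RT. Andrographolide agonist at its EC80, premixed with antagonist and added together; final DMSO 0.5%. Baseline read 10 s, then fluorescence followed 100 s on FLIPR.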

[2] = Solubility of the compound in pH 7.1 buffer measured after 24 hrs; format: physicochemical
[3] = Stability of the compound in pH 7.1 buffer assessed as parent compound remaining measured after 24 hrs at 100 degC; format: physicochemical; settings: read-out: Stability
[4] = Stability of the compound in pH 2.8 buffer assessed as parent compound remaining measured after 24 hrs at 100 degC; format: physicochemical; settings: read-out: Stability
[5] = Ratio of solubility of the compound in pH 7.1 buffer measured after 24 hrs to IC50 for antagonist activity at recombinant human TAS2R8 expressed in cells co-expressing Galpha16gust44 assessed as inhibition of andrographolide-induced intracellular calcium level; format: cell-based
[6] = Drug metabolism in pH <6.5 buffer assessed as S6821 formation measured under room temperature
[7] = molecular target: T2, Taste receptor type 2 member 8 (Homo sapiens) (UniProt Q9NYW2); test: Antagonist activity at recombinant human TAS2R8 stably expressed in cells co-expressing Galpha16gust44 assessed as inhibition of andrographolide-induced intracellular calcium level at 10 uM measured for 100 secs by fluo-4 dye based FLIPR assay relative to control; format: functional, cell-based; how it was run: as §1
T2 sequence (whole entry): T1 sequence (Q9NYW2 whole entry)

For `Cc1noc(C)c1Cn1cc(N2C(=O)c3ccccc3C2=O)cn1`, the IC50 [1] was 200 nM, the solubility at 24 h [2] was 12 µM (≈ 3.87 µg/mL) and the remaining at 24 h [3] was 5%. For the same compound, the remaining at 24 h [4] was 3%.
In the case of `CNC(=O)c1cccc(CN2CC(=O)N(c3cnn(Cc4c(C)noc4C)c3)C2=O)c1`, the IC50 [1] is reported as 100 nM.
Compound `Cc1noc(C)c1Cn1cc(NC(=O)c2ccccc2)cn1` has an IC50 [1] of 1700 to 2000 nM.
With `COc1cccc(C(=O)Nc2cnn(Cc3c(C)noc3C)c2)n1` the IC50 [1] was 700 nM.
Work on `Cc1noc(C)c1Cn1cc(NC(=O)c2cccc(O)c2)cn1` yielded an IC50 [1] of 400 nM.
`Cc1noc(C)c1Cn1cc(NC(=O)CCc2ccccc2)cn1` gave an IC50 [1] of 400 nM.
`COc1cncc(C(=O)Nc2cnn(Cc3c(C)noc3C)c2)c1` showed an IC50 [1] of 800 nM.
`Cc1noc(C)c1Cn1cc(NC(=O)Cc2ccccc2)cn1` gave an IC50 [1] of 800 nM.
`Cc1noc(C)c1Cn1cc(N2C(=O)[C@H](C)N(Cc3cccc(O)c3)C2=O)cn1` showed a solubility at 24 h [2] of 60 µM (≈ 23.7 µg/mL), a remaining at 24 h [3] of 92% and a Ratio [5] of 3750. For the same compound, the remaining at 24 h [4] was over 99%.
With `Cc1noc(C)c1Cn1cc(NC(=O)c2ccccc2O)cn1` the IC50 [1] was 1000 nM.
With `Cc1noc(C)c1Cn1cc(N2C(=O)CN(CC3CCCO3)C2=O)cn1` (stereo not drawn) the IC50 [1] was 1000 nM.
`Cc1noc(C)c1Cn1cc(N2C(=O)CN(Cc3ccc(O)cc3)C2=O)cn1` gave an IC50 [1] of 40 nM.
Work on `Cc1noc(C)c1Cn1cc(NC(=O)c2ccccn2)cn1` yielded an IC50 [1] of 2300 nM.
In the case of `Cc1noc(C)c1Cn1cc(N2C(=O)C(=O)N(Cc3ccccc3)C2=O)cn1`, the IC50 [1] is reported as 2000 nM.
`COc1ccc(C(=O)Nc2cnn(Cc3c(C)noc3C)c2)cc1` showed an IC50 [1] of 700 nM.
For `Cc1noc(C)c1Cn1cc(N2C(=O)CNC2=O)cn1`, the IC50 [1] was 900 nM.
For `Cc1noc(C)c1Cn1cc(N2C(=O)N(Cc3cccc(O)c3)C3(CCC3)C2=O)cn1`, the IC50 [1] was 40 nM, the solubility at 24 h [2] was 3 µM (≈ 1.26 µg/mL) and the remaining at 24 h [3] was 98%. For the same compound, the Ratio [5] was 77 and the remaining at 24 h [4] was 97%.
Compound `COc1cccc(C(=O)Nc2cnn(Cc3c(C)noc3C)c2)c1` has an IC50 [1] of 700 nM.
Compound `Cc1noc(C)c1Cn1cc(N2C(=O)CN(Cc3ccccc3F)C2=O)cn1` has an IC50 [1] of 100 nM, a solubility at 24 h [2] of 51 µM (≈ 19.6 µg/mL) and a Ratio [5] of 600.
In the case of `Cc1noc(C)c1Cn1cc(NC(=O)c2ccc3ocnc3c2)cn1`, the IC50 [1] is reported as 3000 nM.
`COc1ncccc1C(=O)Nc1cnn(Cc2c(C)noc2C)c1` gave an IC50 [1] of 1100 nM.
With `Cc1noc(C)c1Cn1cc(N2CCN(Cc3ccccc3)C2=O)cn1` the IC50 [1] was 1000 nM.
With `Cc1noc(C)c1Cn1cc(N2C(=O)CN(Cc3ccccc3O)C2=O)cn1` the IC50 [1] was 100 nM.
For `Cc1noc(C)c1Cn1cc(N2C(=O)CN(Cc3ccccc3)C2=O)cn1`, the IC50 [1] was 200 nM, the solubility at 24 h [2] was 70 µM (≈ 25.6 µg/mL) and the remaining at 24 h [3] was 60%. It also gave a remaining at 24 h [4] of over 99%.
Work on `Cc1noc(C)c1Cn1cc(N2C(=O)CN(Cc3ccccn3)C2=O)cn1` yielded an IC50 [1] of 1000 nM.
Work on `Cc1noc(C)c1Cn1cc(NC(=O)c2ccc(O)cc2)cn1` yielded an IC50 [1] of 500 nM.
Compound `Cc1noc(C)c1Cn1cc(NC(=O)c2ccc3[nH]ccc3c2)cn1` has an IC50 [1] of 300 nM.
Compound `COc1ccc(C(=O)Nc2cnn(Cc3c(C)noc3C)c2)cc1OC` has an IC50 [1] of 1000 nM.
Compound `Cc1cc(CN2CC(=O)N(c3cnn(Cc4c(C)noc4C)c3)C2=O)n(C)n1` has an IC50 [1] of 200 nM.
In the case of `Cc1noc(C)c1Cn1cc(NC(=O)N(CC(=O)O)Cc2cccc(O)c2)cn1`, the Drug metabolism [6] is reported as “Metabolite detected”.
With `Cc1noc(C)c1Cn1cc(N2C(=O)[C@@H](C)N(Cc3cccc(O)c3)C2=O)cn1` the solubility at 24 h [2] was 61 µM (≈ 24.1 µg/mL), the remaining at 24 h [3] was 92% and the Ratio [5] was 3390. The remaining at 24 h [4] was over 99%.
`Cc1noc(C)c1Cn1cc(N2C(=O)N(Cc3cccc(O)c3)C(C)(CO)C2=O)cn1` (stereo not drawn) gave an IC50 [1] of 100 nM, a solubility at 24 h [2] of 356 µM (≈ 151 µg/mL) and a remaining at 24 h [3] of 43%. The Ratio [5] was 2660 and the remaining at 24 h [4] was over 99%.
`Cc1noc(C)c1CN1CC(=O)N(c2cnn(Cc3c(C)noc3C)c2)C1=O` showed an IC50 [1] of 400 nM.
`Cc1noc(C)c1Cn1cc(N2C(=O)N(Cc3cccc(O)c3)C3(CC3)C2=O)cn1` gave a solubility at 24 h [2] of 31 µM (≈ 12.6 µg/mL), a remaining at 24 h [3] of 96% and a Ratio [5] of 1550. It also gave a remaining at 24 h [4] of over 99%.
For `Cc1noc(C)c1Cn1cc(NS(=O)(=O)c2ccccc2)cn1`, the IC50 [1] was 4000 nM.
For `Cc1noc(C)c1Cn1cc(N2C(=O)CN(Cc3cccc(C(=O)O)c3)C2=O)cn1`, the IC50 [1] was 2000 nM.
For `Cc1noc(C)c1Cn1cc(N2C(=O)[C@H](CO)N(Cc3cccc(O)c3)C2=O)cn1`, the solubility at 24 h [2] was 2480 µM (≈ 1020 µg/mL), the remaining at 24 h [3] was 2% and the Ratio [5] was 57600. It also gave a remaining at 24 h [4] of 53%.
Work on `COc1ccc(OC)c(C(=O)Nc2cnn(Cc3c(C)noc3C)c2)c1` yielded an IC50 [1] of 300 nM.
For `Cc1noc(C)c1Cn1cc(N2Cc3ccccc3C2=O)cn1`, the IC50 [1] was 9000 nM.
In the case of `Cc1noc(C)c1Cn1cc(NC(=O)Nc2ccccc2)cn1`, the IC50 [1] is reported as 2000 nM.
`Cc1noc(C)c1Cn1cc(NC(=O)CCCc2ccccc2)cn1` gave an IC50 [1] of 800 nM.
`CCSc1ncccc1C(=O)Nc1cnn(Cc2c(C)noc2C)c1` gave an IC50 [1] of 2300 nM and an inhibition [7] of 50%.
`Cc1noc(C)c1Cn1cc(N2C(=O)CN(CC3CCCCC3)C2=O)cn1` gave an IC50 [1] of 300 nM.
For `COc1ccccc1C(=O)Nc1cnn(Cc2c(C)noc2C)c1`, the IC50 [1] was 1900 nM.
`COC(=O)c1cccc(CN2CC(=O)N(c3cnn(Cc4c(C)noc4C)c3)C2=O)c1` showed an IC50 [1] of 100 nM.
`COc1ccccc1CN1CC(=O)N(c2cnn(Cc3c(C)noc3C)c2)C1=O` showed an IC50 [1] of 100 nM, a solubility at 24 h [2] of 16 µM (≈ 6.33 µg/mL) and a Ratio [5] of 267.
Compound `Cc1noc(C)c1Cn1cc(NC(=O)NCc2ccccc2)cn1` has an IC50 [1] of 1000 nM.
